# Source: PubChem (Broad Institute)
# S100A4 MyoIIA: blocks human S100A4 binding to myosin IIA peptide; S100A4/TAMRA-MyoIIA peptide fluorescence polarization; inhibition, % at 10.7 µM; hit rate 0.14% among 360,000; AID 652163;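 active means mean inhibition of at least 70% across replicates, with every replicate also reaching that level; inconclusive means mean inhibition reaches 70% but some replicates fall short; inactive means mean inhibition below 70%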
# Target sequence (P26447 whole entry, looked up): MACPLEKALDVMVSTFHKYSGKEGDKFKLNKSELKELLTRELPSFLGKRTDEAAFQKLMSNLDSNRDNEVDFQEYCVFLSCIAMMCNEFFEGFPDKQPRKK
#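 Test system – S100A4 monomer (human) · Compound – single-point compound testing · Schedule – 5 min incubation before reading · Probe or stimulus – TAMRA-labelled myosin IIA heavy-chain peptide probe, 5 nM · Benchmarks – neutral control DMSO, positive control TFP · Medium – Calcium-containing HEPES buffer, pH 7.2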
# Xi reactivation: X-chromosome reactivation activator. XiGFP mouse fibroblasts, % GFP-positive cells imaging, 3 d; cells co-treated with 5-aza-dC sensitizer; scaled so ellipticine positive control = 100%. activation, % at 7.58 µM. hit rate 0.055% among 360,000. AID 743238;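 active means mean normalized replicate activation at least 10% and every replicate at or above 10%; inconclusive means only one of the two criteria met; inactive means mean below 10% and not all replicates reach 10%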;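 further: 0% = median of on-plate neutral control wells and 100% = ellipticine 6 µM median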
#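 Assay system: SV40-immortalized XiGFP fibroblast cells, line 68-5-11; buffer or medium: DMEM plus 5-aza-dC sensitizer; compound: one concentration, pinned; timing: compounds 3 days, fix/stain 15 min at room temperature; benchmarks: positive control ellipticine, 6 µM final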
# E-selectin induc: induces E-selectin expression in human endothelial cells. HUVEC E-selectin immunofluorescence imaging; normalized: neutral wells 0, TNF-alpha wells 100. activation, % at 7.58 µM. P16581. hit rate 0.37% among 260,000;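 active means mean E-selectin-positive cell signal at least 10% of the positive control, reached in at least 60% of replicates, without over 20% cell loss; inconclusive means no rule given, readout overlaps actives, possibly toxicity-flagged; inactive means the rest, including those meeting only one limit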
#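 Test system: HUVEC | Signal: Immunofluorescence imaging | Read-out: Percent E-selectin-positive cells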
# DENV2 CPE rescue: inhibitors of DENV2 cytopathic effect. DENV2-infected cells, cytopathic effect rescue, plate reader. CPE inhibition, % at 9.99 µM. hit rate 1.7% among 350,000. AID 651640; in the data active means CPE inhibition above about 20%, passing the limit was not always enough; inconclusive means no clear call, values can overlap the other calls; tested in BHK-21 cells;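 further: 0% = median of neutral control wells and 100% = median of positive control wells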
# Numbers without * were called inactive; ? = inconclusive; . = no result shown; ! = not active in a repeat. Shown are actives, neighbours in structure and some others; about 2% of the full set was active somewhere.
SMILES,S100A4 MyoIIA,Xi reactivation,E-selectin induc,DENV2 CPE rescue
CCOc1ccc(NN=C(C(=O)OC)C(=O)OC)c([N+](=O)[O-])c1,35,0,0,37*
CCN(C[C@H]1[C@@H](c2ccccc2)[C@H](CO)N1CC1CC1)C(=O)c1ccccn1,43,0,0,25*
Cc1ccccc1S(=O)(=O)N1C[C@H](O)COC[C@@H]2O[C@@H](CC(=O)NCc3ccccc3Cl)CC[C@H]21,115*,0,0,0
CC(C)C[C@@H]1CN(CCCC[C@H]2CNC(=O)C(=O)N2CCC2CCCCC2)C(=O)C(=O)N1Cc1ccccc1,3,0,.,24*
C[C@@H]1CCCCO[C@@H](CN(C)CC2CCCCC2)[C@H](C)CN([C@H](C)CO)C(=O)c2cc(NC(=O)Nc3cccc4ccccc34)ccc2O1,-49,-1,2,118*
COc1cccc(CNC(=O)[C@@H]2CCCN2C(=O)[C@H]2CCCCN2C(=O)c2ccc(Cl)cc2)c1,-9,0,0,78*
COc1ccccc1CNC(=O)C[C@H]1CC[C@H]2[C@@H](COC[C@H](O)CN2Cc2ccc3c(c2)OCO3)O1,20,0,0,3
COCCN(CCOC)C(=O)CN1C(=O)NC2(CCCc3sccc32)C1=O (stereo not drawn),-5,0,0,-1
C[C@@H]1CN([C@H](C)CO)S(=O)(=O)c2ccc(C3=CCCCC3)cc2O[C@@H]1CN(C)S(=O)(=O)c1ccc(F)cc1,8,1,0,23*
C[C@@H]1CN([C@@H](C)CO)C(=O)Cc2cc(NC(=O)Nc3ccccc3)ccc2O[C@@H]1CN(C)C(=O)NC1CCCCC1,-8,-1,0,?
COc1ccc(CN(C)C[C@H]2OCCCC[C@@H](C)Oc3ccc(NS(=O)(=O)c4ccc(F)cc4)cc3C(=O)N([C@@H](C)CO)C[C@@H]2C)cc1,9,0,.,?
CCOc1cc(N2CCOCC2)c(OCC)cc1NC(=O)c1ccc(S(=O)(=O)N2CC(C)OC(C)C2)cc1 (stereo not drawn),-6,0,131*,0
Cc1noc(C)c1C(=O)NNc1cc(Cl)ccc1Cl,-7,0,0,-1
CC(=O)NC[C@@H]1[C@@H](c2ccc(-c3ccccc3F)cc2)[C@H](CO)N1C(=O)C1CC1,4,0,0,-8
CCN1C(=O)[C@H]2[C@@H](c3ccc(-c4ccc(Cl)c(Cl)c4)c(OC)c3)N[C@@](C)(C(=O)OC)[C@H]2C1=O,0,0,0,-12
CCOC(=O)c1[nH]c(C)c(C(=O)OCC(=O)N2CC(=O)Nc3ccccc32)c1C,-3,0,-1,71*
CN(C)CCCNC(=O)OC1CC2CC1[C@H]1CCCCN1C2=O (stereo partly drawn),11,0,0,48*
C[C@H]1CN([C@@H](C)CO)C(=O)c2cc(NC(=O)Cn3cnnn3)ccc2O[C@H]1CN(C)Cc1ccc(Oc2ccccc2)cc1,-43,0,139*,5
Cc1c(Nc2cc(Cl)c3nonc3c2[N+](=O)[O-])c(=O)n(-c2ccccc2)n1C,6,19*,.,2
C[C@@H]1CCCCO[C@H](CN(C)Cc2ccc(Cl)c(Cl)c2)[C@@H](C)CN([C@@H](C)CO)C(=O)c2cc(NS(=O)(=O)c3ccccc3)ccc2O1,0,.,.,24*
COc1ccc(-c2cc(=O)c3c(OC)c(OC)c(OC)c(OC)c3o2)cc1,-1,.,.,-12
Cn1cnc(S(=O)(=O)N2C[C@H](O)COC[C@@H]3O[C@@H](CC(=O)NC4CCCC4)CC[C@H]32)c1,-2,0,0,59*
CO[C@H]1CN(C)C(=O)c2ccc(NC(=O)c3ccccc3)cc2OC[C@@H](C)N(C(=O)CN(C)C)C[C@@H]1C,4,1,0,28*
O=C(C[C@H]1CC[C@H]2[C@@H](COC[C@H](O)CN2Cc2ccccc2F)O1)N1CCc2ccccc2C1,-1,1,0,28*
C[C@H](CO)N1C[C@H](C)[C@H](CN(C)S(C)(=O)=O)Oc2ccc(NC(=O)CCCCCC(=O)Nc3ccccc3N)cc2CC1=O,3,0,-5,9
SMILES,S100A4 MyoIIA,Xi reactivation,E-selectin induc,DENV2 CPE rescue
OC(CNC1Cc2ccccc2C1)COc1ccc(Cl)cc1 (stereo not drawn),-2,0,0,?
Cc1ccc(/C=C/C(=O)NC2CCCCCCC2)o1,.,1,.,.
Cc1noc(C)c1NC(=O)N(C)C[C@@H]1Oc2ccc(NC(=O)Cn3cnnn3)cc2C(=O)N([C@@H](C)CO)C[C@@H]1C,-26,0,103*,4
CC(C)C[C@@H](CO)N1CCN(CCCc2ccccc2)CCC1=O,-4,0,0,-2
O=C(C[C@@H]1C[C@H]2c3cc(NC(=O)C4CCC4)ccc3O[C@H]2[C@H](CO)O1)NCCN1CCCCC1,-50,0,-1,26*
N/C(=N\OC(=O)COc1cc(Cl)c(Cl)cc1Cl)c1ccncc1,-5,0,74*,2
C[C@H]1CN([C@@H](C)CO)C(=O)Cc2cc(NC(=O)Nc3ccc4c(c3)OCO4)ccc2O[C@H]1CN(C)S(=O)(=O)c1cccs1,.,0,-3,4
CCc1ccc(C(=O)COC(=O)c2ccccc2OC)cc1,-2,0,0,-6
CCC(=O)N1C[C@H]2[C@@H](c3ccccc31)[C@@H](CO)N2C(=O)CC,38,0,0,-5
Cc1noc(C)c1NC(=O)Nc1ccc2c(c1)C(=O)N([C@H](C)CO)C[C@H](C)[C@H](CN(C)C(=O)Nc1ccc(C(F)(F)F)cc1)O2,-2,0,0,-2
COc1ccc(C(=O)/C=C2\Sc3ccccc3N2C)cc1,5,0,.,0
CN1/C(=C/C=C(C#N)C#N)C(C)(C)c2ccccc21,-13,25*,7,3
CC1CCC(NC(=O)CCN2C(=O)C3C4C=CC(C4)C3C2=O)CC1 (stereo not drawn),11,0,177*,-2
C[C@@H]1CN([C@@H](C)CO)C(=O)Cc2cc(NC(=O)Cn3cnnn3)ccc2O[C@H]1CN(C)Cc1ccc(Oc2ccccc2)cc1,15,-1,283*,0
CN1C(=O)c2cc(NC(=O)c3cccs3)ccc2OC[C@@H]2O[C@@H](CC(=O)NCCN3CCCCC3)CC[C@H]21,-4,0,0,41*
O=S(=O)(NCCOc1ccccc1F)c1ccc(Cl)cc1F,0,0,.,-1
CN1C(=O)c2cc(NC(=O)NCc3ccccc3)ccc2OC[C@H]2O[C@H](CC(=O)NCC3CCCCC3)CC[C@H]21,7,1,0,98*
N#Cc1ccc(-c2ccc(C3[C@H]4CNC[C@@H]3N4C(=O)NC3CCCCC3)cc2)cc1 (stereo partly drawn),.,0,0,23*
C[C@]12c3[nH]c4ccc(Cl)cc4c3CCN1C(=O)[C@@H](CC(=O)NCc1ccco1)C[C@@H]2C(=O)N1CCCCC1,-2,0,53*,-3
